Assays:
Type in all cases: functional
[1] = tested on: Litomosoides carinii; assay: Antifilarial activity (percent reduction of live Litomosoides carinii at necropsy relative to controls) was evaluated at dose of 100 mg/kg/day administered subcutaneously; conditions: route subcutaneous
How it was run: (§1)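 Male jirds (Meriones unguiculatus) carrying adult Brugia pahangi and Litomosoides carinii. Infection was by intraperitoneal inoculation of 24-25 L. carinii larvae 76–133 days before treatment, followed by 49-50 immature B. pahangi. Dosing was daily for 5 days. Necropsy was 55–70 days after the first dose, with a search of the pleural and peritoneal cavities. Live adult worms were scored as % reduction versus controls, usually averaged over 3 animals.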

[2] = tested on: Brugia pahangi; assay: Antifilarial activity (percent reduction of live Brugia pahangi at necropsy relative to controls) was evaluated at dose of 100 mg/kg/day administered subcutaneously; conditions: route subcutaneous; how it was run: as §1
[3] = tested on: Brugia pahangi; assay: Antifilarial activity (percent reduction of live Brugia pahangi at necropsy relative to controls) was evaluated at dose of 6.25 mg/kg/day administered subcutaneously; conditions: route subcutaneous; how it was run: as §1
[4] = tested on: Brugia pahangi; assay: Antifilarial activity (percent reduction of live Brugia pahangi at necropsy relative to controls) was evaluated at dose of 25 mg/kg/day administered subcutaneously; conditions: route subcutaneous; how it was run: as §1
[5] = tested on: Litomosoides carinii; assay: Antifilarial activity (percent reduction of live Litomosoides carinii at necropsy relative to controls) was evaluated at dose of 25 mg/kg/day administered subcutaneously; conditions: route subcutaneous; how it was run: as §1
[6] = tested on: Litomosoides carinii; assay: Antifilarial activity (percent reduction of live Litomosoides carinii at necropsy relative to controls) was evaluated at dose of 6.25 mg/kg/day administered subcutaneously; conditions: route subcutaneous; how it was run: as §1
[7] = tested on: Brugia pahangi; assay: Antifilarial activity (percent reduction of live Brugia pahangi at necropsy relative to controls) was evaluated at dose of 1.56 mg/kg/day administered subcutaneously; conditions: route subcutaneous; how it was run: as §1
[8] = tested on: Litomosoides carinii; assay: Antifilarial activity (percent reduction of live Litomosoides carinii at necropsy relative to controls) was evaluated at dose of 1.56 mg/kg/day administered subcutaneously; conditions: route subcutaneous; how it was run: as §1
[9] = tested on: Litomosoides carinii; assay: Antifilarial activity (percent reduction of live Litomosoides carinii at necropsy relative to controls) was evaluated at dose of 100 mg/kg/day administered perorally; conditions: route oral; in the assay text read “25 mg/kg/day” for “100 mg/kg/day”; how it was run: as §1

| Compound | Reduction [1] [%] | Reduction [2] [%] | further results |
| --- | --- | --- | --- |
| CCCNC(=O)Nc1nc2cc(C(=O)c3ccccc3)ccc2[nH]1 | 0 | 0 | – |
| CN1CCN(C(=O)Nc2nc3cc(C(=O)c4ccccc4)ccc3[nH]2)CC1 | 0 | 0 | – |
| O=C(NCCO)Nc1nc2cc(C(=O)c3ccccc3)ccc2[nH]1 | 20 | 15 | – |
| O=C(Nc1ccc(Cl)c(Cl)c1)Nc1nc2cc(C(=O)c3ccccc3)ccc2[nH]1 | 9 | 0 | – |
| CN(C)C(=O)Nc1nc2cc(C(=O)c3ccccc3)ccc2[nH]1 | 100 | 100 | Reduction [3]: 0%; Reduction [4]: 0%; Reduction [5]: 87%; Reduction [6]: 61% |
| O=C(Nc1ccc(F)cc1)Nc1nc2cc(C(=O)c3ccccc3)ccc2[nH]1 | 66 | 6 | – |
| O=C(Nc1nc2cc(C(=O)c3ccccc3)ccc2[nH]1)Nc1ccccc1[N+](=O)[O-] | 0 | 6 | – |
| Cc1ccc(NC(=O)Nc2nc3cc(C(=O)c4ccccc4)ccc3[nH]2)cc1 | 27 | 0 | – |
| Cc1cccc(NC(=O)Nc2nc3cc(C(=O)c4ccccc4)ccc3[nH]2)c1 | 0 | 0 | – |
| O=C(Nc1ccc([N+](=O)[O-])cc1)Nc1nc2cc(C(=O)c3ccccc3)ccc2[nH]1 | 0 | 9 | – |
| O=C(Nc1nc2cc(C(=O)c3ccccc3)ccc2[nH]1)Nc1ccccc1F | 0 | 0 | – |
| O=C(Nc1cccc([N+](=O)[O-])c1)Nc1nc2cc(C(=O)c3ccccc3)ccc2[nH]1 | 32 | 0 | – |
| O=C(Nc1ccccc1)Nc1nc2cc(C(=O)c3ccccc3)ccc2[nH]1 | 66 | 0 | – |
| COC(=O)Nc1nc2cc(C(=O)c3ccccc3)ccc2[nH]1 [MEBENDAZOLE] | – | – | Reduction [7]: 12.5%; Reduction [3]: 100%; Reduction [4]: 100%; Reduction [5]: 100%; Reduction [8]: 97%; Reduction [6]: 100% |
| Cc1ccc(C(=O)Nc2ccc(S(=O)(=O)O)c3cc(S(=O)(=O)O)cc(S(=O)(=O)O)c23)cc1NC(=O)c1cccc(NC(=O)Nc2cccc(C(=O)Nc3cc(C(=O)Nc4ccc(S(=O)(=O)O)c5cc(S(=O)(=O)O)cc(S(=O)(=O)O)c45)ccc3C)c2)c1 [SURAMIN] | – | – | Reduction [9]: 71% |
